Measured values published in ChEMBL document CHEMBL4480434, “Anacolosins A-F and Corymbulosins X and Y, Clerodane Diterpenes from Anacolosa clarkii Exhibiting Cytotoxicity toward Pediatric Cancer Cell Lines” (2019).

Experiments:
Assay type in all cases: functional
[1] = Antiproliferative activity against human SJCRH30 cells assessed as growth inhibition after 48 hrs by sulforhodamine B assay relative to control
How it was run: (§1)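 A-673, SJCRH30 and Hep293TT cells in RPMI-1640 with 5% FBS and 0.5% gentamycin at 37 °C, 5% CO2, seeded at 4000–6000 cells/well and adhered overnight. DMSO solutions added to triplicate wells (0.5% v/v DMSO final) for 48 h. Medium removed, cells fixed with 10% TCA, SRB absorbance compared with vehicle and time-0 plates. TGI from nonlinear regression; n = 3, mean ± SEM.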

[2] = test system: Hep293TT; assay: Antiproliferative activity against human Hep293TT cells assessed as growth inhibition after 48 hrs by sulforhodamine B assay relative to control; how it was run: as §1
[3] = test system: A673; assay: Antiproliferative activity against human A673 cells assessed as growth inhibition after 48 hrs by sulforhodamine B assay relative to control; conditions: A673, 48 h; how it was run: as §1
[4] = Antiproliferative activity against human D283 cells assessed as growth inhibition after 48 hrs by sulforhodamine B assay; conditions: D283, 48 h
How it was run: (§2)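 D283 medulloblastoma cells grown in IMEM with 5% FBS and 0.3% gentamycin at 37 °C, 5% CO2, plated at 4000–6000 cells/well overnight. Compound in DMSO (0.5% v/v final), triplicate wells, 48 h. Because cells adhere poorly, 20% TCA added directly to the medium for fixation. SRB absorbance referenced to vehicle and time-0 plates; TGI by nonlinear regression, n = 3, mean ± SEM.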

[5] = Antiproliferative activity against human SJCRH30 cells assessed as growth inhibition after 48 hrs by sulforhodamine B assay; how it was run: as §1
[6] = Antiproliferative activity against human D283 cells assessed as growth inhibition after 48 hrs by sulforhodamine B assay relative to control; conditions: D283, 48 h; how it was run: as §2
[7] = test system: Hep293TT; assay: Antiproliferative activity against human Hep293TT cells assessed as growth inhibition after 48 hrs by sulforhodamine B assay; how it was run: as §1
[8] = test system: A673; assay: Antiproliferative activity against human A673 cells assessed as growth inhibition after 48 hrs by sulforhodamine B assay; conditions: A673, 48 h; how it was run: as §1

SMILES | Emax [1] | Emax [2] | Emax [3] | TGI [4] | TGI [5] | Emax [6] | TGI [7] | TGI [8]
C=CC(=C)CCC1(C)C(C)CC(=O)C23C(=C[C@H](OC(=O)CC(C)C)CC12)[C@@H](OC(C)=O)O[C@H]3OC(C)=O (some centres undefined) | 100% | 100% | 100% | 660 nM | 670 nM | 100% | 1000 nM | 1100 nM
C=CC(=C)CCC1(C)C(C)CC(=O)C23C(=C[C@H](OC(=O)CCC)CC12)[C@@H](OC(C)=O)O[C@H]3OC(C)=O (some centres undefined) | 100% | 100% | 100% | 600 nM | 500 nM | 100% | 900 nM | 1000 nM
C=CC(=C)CCC1(C)C(C)CC(=O)C23C(=C[C@H](OC(=O)C(C)C)CC12)[C@@H](OC(C)=O)O[C@H]3OC(C)=O (some centres undefined) | 100% | 100% | 100% | 2300 nM | 2300 nM | 100% | 3200 nM | 4100 nM
C=CC(=C)CCC1(C)C(C)CC(=O)C23C(=C[C@H](OC(=O)[C@@H](C)CC)CC12)[C@@H](OC(C)=O)O[C@H]3OC(C)=O (some centres undefined) | 100% | 100% | 100% | 660 nM | 730 nM | 100% | 800 nM | 1200 nM
C=CC(=C)CCC1(C)C(C)CC(O)C23C(=C[C@H](OC(=O)CC)CC12)[C@@H](OC(C)=O)O[C@H]3OC(C)=O (some centres undefined) | 100% | 100% | 100% | 500 nM | 360 nM | 100% | 300 nM | 900 nM
C=CC(=C)CCC1(C)C(C)CC(=O)C23C(=C[C@H](OC(=O)CC)CC12)[C@@H](OC(C)=O)O[C@H]3OC(C)=O (some centres undefined) | 100% | 100% | 100% | 700 nM | 520 nM | 100% | 1000 nM | 1100 nM
C=CC(=C)CCC1(C)C(C)CC(O)C23C(=C[C@H](OC(=O)CC(C)C)CC12)[C@@H](OC(C)=O)O[C@H]3OC(C)=O (some centres undefined) | 100% | 100% | 100% | 360 nM | 340 nM | 100% | 220 nM | 700 nM
C=CC(=C)CCC1(C)C(C)CC(O)C23C(=C[C@H](OC(=O)/C(C)=C\C)CC12)[C@@H](OC(C)=O)O[C@H]3OC(C)=O (some centres undefined) | 100% | 100% | 100% | 700 nM | 440 nM | 100% | 280 nM | 1000 nM
C=CC(=C)CCC1(C)C(C)CC(O)C23C(=C[C@H](OC(=O)[C@@H](C)CC)CC12)[C@@H](OC(C)=O)O[C@H]3OC(C)=O (some centres undefined) | 100% | 100% | 100% | 1100 nM | 800 nM | 100% | 600 nM | 1700 nM
C=CC(=C)CCC1(C)C(C)CC(=O)C23C(=C[C@H](OC(=O)/C(C)=C\C)CC12)[C@@H](OC(C)=O)O[C@H]3OC(C)=O (some centres undefined) | 100% | 100% | 100% | 2000 nM | 1900 nM | 100% | 1800 nM | 3100 nM
CCC1=C[C@@H]2CN(C1)Cc1c([nH]c3ccccc13)[C@@](C(=O)OC)(c1cc3c(cc1OC)N(C)[C@H]1[C@@](O)(C(=O)OC)[C@H](OC(C)=O)[C@]4(CC)C=CCN5CC[C@]31[C@@H]54)C2 [VINORELBINE] | – | – | – | 80 nM | 6 nM | – | 80 nM | 6 nM
